Assay results taken from ChEMBL document CHEMBL3593182, “Phytochemical Investigation of the Constituents Derived from the Australian Plant Macropidia fuliginosa” (2015).
Activity calls are given as the source filed them. No cut-off for these calls is given here.

How the values were obtained:
Candida albicans [1] = experiment: Antimicrobial activity against Candida albicans ATCC 10231 assessed as zone of inhibition at 5230 uM incubated overnight at 37 degC; assay type: functional, organism-based
Escherichia coli [2] = experiment: Antimicrobial activity against Escherichia coli ATCC 25922 assessed as zone of inhibition at 3875 uM incubated overnight at 37 degC; assay type: functional, organism-based
How it was run: (§1)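 Pure isolates screened against a panel of five bacteria and one fungus, each at a single concentration within 1639–5230 μM. A commercial antibiotic and antifungal agent were tested in parallel as references. Growth inhibition was recorded as the zone of inhibition.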

Staphylococcus aureus [3] = experiment: Antimicrobial activity against Staphylococcus aureus ATCC 25923 assessed as zone of inhibition at 3875 uM incubated overnight at 37 degC; assay type: functional; details: read-out: IZ; how it was run: as §1
Staphylococcus aureus [4] = experiment: Antimicrobial activity against methicillin-resistant Staphylococcus aureus 344/2-32 assessed as zone of inhibition at 3875 uM incubated overnight at 37 degC; assay type: functional, organism-based
Pseudomonas aeruginosa [5] = experiment: Antimicrobial activity against Pseudomonas aeruginosa ATCC 27853 assessed as zone of inhibition at 3875 uM incubated overnight at 37 degC; assay type: functional; details: read-out: IZ; how it was run: as §1
Streptococcus pyogenes [6] = experiment: Antimicrobial activity against Streptococcus pyogenes 345/1 assessed as zone of inhibition at 3875 uM incubated overnight at 37 degC; assay type: functional, organism-based
Candida albicans [7] = experiment: Antimicrobial activity against Candida albicans ATCC 10231 assessed as zone of inhibition at 3875 uM incubated overnight at 37 degC; assay type: functional, organism-based; how it was run: as §1
Escherichia coli [8] = experiment: Antimicrobial activity against Escherichia coli ATCC 25922 assessed as zone of inhibition at 3649 uM incubated overnight at 37 degC; assay type: functional, organism-based; how it was run: as §1
Staphylococcus aureus [9] = experiment: Antimicrobial activity against Staphylococcus aureus ATCC 25923 assessed as zone of inhibition at 3649 uM incubated overnight at 37 degC; assay type: functional, organism-based; how it was run: as §1
Staphylococcus aureus [10] = experiment: Antimicrobial activity against methicillin-resistant Staphylococcus aureus 344/2-32 assessed as zone of inhibition at 3649 uM incubated overnight at 37 degC; assay type: functional, organism-based
Pseudomonas aeruginosa [11] = experiment: Antimicrobial activity against Pseudomonas aeruginosa ATCC 27853 assessed as zone of inhibition at 3649 uM incubated overnight at 37 degC; assay type: functional; details: read-out: IZ; how it was run: as §1
Streptococcus pyogenes [12] = experiment: Antimicrobial activity against Streptococcus pyogenes 345/1 assessed as zone of inhibition at 3649 uM incubated overnight at 37 degC; assay type: functional, organism-based
Candida albicans [13] = experiment: Antimicrobial activity against Candida albicans ATCC 10231 assessed as zone of inhibition at 3649 uM incubated overnight at 37 degC; assay type: functional, organism-based; how it was run: as §1
Escherichia coli [14] = experiment: Antimicrobial activity against Escherichia coli ATCC 25922 assessed as zone of inhibition at 3905 uM incubated overnight at 37 degC; assay type: functional, organism-based; how it was run: as §1
Staphylococcus aureus [15] = experiment: Antimicrobial activity against Staphylococcus aureus ATCC 25923 assessed as zone of inhibition at 3905 uM incubated overnight at 37 degC; assay type: functional, organism-based; how it was run: as §1
Staphylococcus aureus [16] = experiment: Antimicrobial activity against methicillin-resistant Staphylococcus aureus 344/2-32 assessed as zone of inhibition at 3905 uM incubated overnight at 37 degC; assay type: functional, organism-based
Pseudomonas aeruginosa [17] = experiment: Antimicrobial activity against Pseudomonas aeruginosa ATCC 27853 assessed as zone of inhibition at 3905 uM incubated overnight at 37 degC; assay type: functional, organism-based; how it was run: as §1
Streptococcus pyogenes [18] = experiment: Antimicrobial activity against Streptococcus pyogenes 345/1 assessed as zone of inhibition at 3905 uM incubated overnight at 37 degC; assay type: functional; details: read-out: IZ
Candida albicans [19] = experiment: Antimicrobial activity against Candida albicans ATCC 10231 assessed as zone of inhibition at 3905 uM incubated overnight at 37 degC; assay type: functional, organism-based; how it was run: as §1
Escherichia coli [20] = experiment: Antimicrobial activity against Escherichia coli ATCC 25922 assessed as zone of inhibition at 2862 uM incubated overnight at 37 degC; assay type: functional, organism-based; how it was run: as §1
Staphylococcus aureus [21] = experiment: Antimicrobial activity against Staphylococcus aureus ATCC 25923 assessed as zone of inhibition at 2862 uM incubated overnight at 37 degC; assay type: functional; details: read-out: IZ; how it was run: as §1
Staphylococcus aureus [22] = experiment: Antimicrobial activity against methicillin-resistant Staphylococcus aureus 344/2-32 assessed as zone of inhibition at 2862 uM incubated overnight at 37 degC; assay type: functional; details: read-out: IZ
Pseudomonas aeruginosa [23] = experiment: Antimicrobial activity against Pseudomonas aeruginosa ATCC 27853 assessed as zone of inhibition at 2862 uM incubated overnight at 37 degC; assay type: functional; details: read-out: IZ; how it was run: as §1
Streptococcus pyogenes [24] = experiment: Antimicrobial activity against Streptococcus pyogenes 345/1 assessed as zone of inhibition at 2862 uM incubated overnight at 37 degC; assay type: functional; details: read-out: IZ; how it was run: as §1
Escherichia coli [25] = experiment: Antimicrobial activity against Escherichia coli ATCC 25922 assessed as zone of inhibition at 2211 uM incubated overnight at 37 degC; assay type: functional, organism-based; how it was run: as §1
Staphylococcus aureus [26] = experiment: Antimicrobial activity against Staphylococcus aureus ATCC 25923 assessed as zone of inhibition at 2211 uM incubated overnight at 37 degC; assay type: functional; details: read-out: IZ; how it was run: as §1
Staphylococcus aureus [27] = experiment: Antimicrobial activity against methicillin-resistant Staphylococcus aureus 344/2-32 assessed as zone of inhibition at 2211 uM incubated overnight at 37 degC; assay type: functional, organism-based
Pseudomonas aeruginosa [28] = experiment: Antimicrobial activity against Pseudomonas aeruginosa ATCC 27853 assessed as zone of inhibition at 2211 uM incubated overnight at 37 degC; assay type: functional, organism-based; how it was run: as §1
Streptococcus pyogenes [29] = experiment: Antimicrobial activity against Streptococcus pyogenes 345/1 assessed as zone of inhibition at 2211 uM incubated overnight at 37 degC; assay type: functional; details: read-out: IZ; how it was run: as §1
Candida albicans [30] = experiment: Antimicrobial activity against Candida albicans ATCC 10231 assessed as zone of inhibition at 2211 uM incubated overnight at 37 degC; assay type: functional, organism-based; how it was run: as §1

With `COC(=O)Nc1nc2ccccc2[nH]1` the “inhibition zone (IZ)” value (Candida albicans [1]) was “inactive”.

In the case of `O=C1C(=O)c2c(-c3ccccc3)ccc3cccc1c23`, the “inhibition zone (IZ)” value (Escherichia coli [2]) is reported as “inactive”, the zone of inhibition at 3875 µM (Staphylococcus aureus [3]) is reported as 2 mm and the “inhibition zone (IZ)” value (Staphylococcus aureus [4]) is reported as “inactive”. For the same molecule, the zone of inhibition at 3875 µM (Pseudomonas aeruginosa [5]) was 1 mm, the “inhibition zone (IZ)” value (Streptococcus pyogenes [6]) was “inactive” and the “inhibition zone (IZ)” value (Candida albicans [7]) was “inactive”.

With `O=C1OC(=O)c2c(-c3ccccc3)ccc3cccc1c23` the “inhibition zone (IZ)” value (Escherichia coli [8]) was “inactive”, the “inhibition zone (IZ)” value (Staphylococcus aureus [9]) was “inactive” and the “inhibition zone (IZ)” value (Staphylococcus aureus [10]) was “inactive”. For the same molecule, the zone of inhibition at 3649 µM (Pseudomonas aeruginosa [11]) was 2 mm, the “inhibition zone (IZ)” value (Streptococcus pyogenes [12]) was “inactive” and the “inhibition zone (IZ)” value (Candida albicans [13]) was “inactive”.

`O=C1C(c2ccccc2)=Cc2cccc3cccc1c23` was tested, and the “inhibition zone (IZ)” value (Escherichia coli [14]) was “inactive”, the “inhibition zone (IZ)” value (Staphylococcus aureus [15]) was “inactive” and the “inhibition zone (IZ)” value (Staphylococcus aureus [16]) was “inactive”. For the same molecule, the “inhibition zone (IZ)” value (Pseudomonas aeruginosa [17]) was “inactive”, the zone of inhibition at 3905 µM (Streptococcus pyogenes [18]) was 2 mm and the “inhibition zone (IZ)” value (Candida albicans [19]) was “inactive”.

In the case of `CC1(C)S[C@@H]2[C@H](NC(=O)[C@H](N)c3ccccc3)C(=O)N2[C@H]1C(=O)O` [AMPICILLIN], the “inhibition zone (IZ)” value (Escherichia coli [20]) is reported as “inactive”, the zone of inhibition at 2862 µM (Staphylococcus aureus [21]) is reported as 15 mm and the zone of inhibition at 2862 µM (Staphylococcus aureus [22]) is reported as 3 mm. The zone of inhibition at 2862 µM (Pseudomonas aeruginosa [23]) was 2 mm and the zone of inhibition at 2862 µM (Streptococcus pyogenes [24]) was 20 mm.

With `Oc1ccc(/C=C/c2cc(O)c3c(-c4cc(O)cc(O)c4)c(-c4ccc(O)cc4)oc3c2)cc1` the “inhibition zone (IZ)” value (Escherichia coli [25]) was “inactive”, the zone of inhibition at 2211 µM (Staphylococcus aureus [26]) was 2 mm and the “inhibition zone (IZ)” value (Staphylococcus aureus [27]) was “inactive”. For the same molecule, the “inhibition zone (IZ)” value (Pseudomonas aeruginosa [28]) was “inactive”, the zone of inhibition at 2211 µM (Streptococcus pyogenes [29]) was 1 mm and the “inhibition zone (IZ)” value (Candida albicans [30]) was “inactive”.
